In the library only some 2.5% were active in any assay of this set; here they are far more common.
E-selectin induc: induces E-selectin expression in human endothelial cells; P16581; HUVEC E-selectin immunofluorescence imaging; normalized: neutral wells 0, TNF-alpha wells 100; activation, % at 7.58 µM; hit rate 0.37% among 260,000;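 active means mean E-selectin-positive cell signal at least 10% of the positive control, reached in at least 60% of replicates, without over 20% cell loss; inconclusive means no rule given, readout overlaps actives, possibly toxicity-flagged; inactive means the rest, including those meeting only one limit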
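System: HUVEC, human umbilical vein endothelial cells; quantity: 3,000 cells/well; buffer or medium: EGM-2 medium, gelatin-coated wells; dosing: single-point compound dose; detection: immunofluorescence imaging; evaluation: % PE-positive cells; benchmarks: TNF-alpha, DMSO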
PglD DTNB: inhibitors of Campylobacter jejuni PglD acetyltransferase; AID 602405; inhibition, % at 12.5 µM; hit rate 0.098% among 360,000; purified PglD enzyme, DTNB colorimetric CoA detection; in the data active means inhibition above about 16%, passing the limit was not always enough; inconclusive means no clear call, values can overlap the other calls
SIRT5 block: sirtuin-5 (human) deacylase inhibition; Q9NXA8; Purified SirT5, succinyl-peptide AMC, trypsin-coupled fluorescence; inhibition, % at 15 µM; hit rate 1.1% among 330,000; in the data active means inhibition above about 15%; inconclusive means no clear call, values can overlap the other calls
Target sequence (Q9NXA8 whole entry, looked up): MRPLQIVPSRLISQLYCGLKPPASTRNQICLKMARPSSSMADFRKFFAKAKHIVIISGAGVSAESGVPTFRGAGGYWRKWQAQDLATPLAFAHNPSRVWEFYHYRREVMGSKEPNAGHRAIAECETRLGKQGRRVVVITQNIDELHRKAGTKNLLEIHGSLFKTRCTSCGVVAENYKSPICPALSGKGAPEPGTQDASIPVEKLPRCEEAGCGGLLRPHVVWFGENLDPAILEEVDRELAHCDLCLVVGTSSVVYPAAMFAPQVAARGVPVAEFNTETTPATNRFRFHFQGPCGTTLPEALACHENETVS
DENV2 CPE rescue: inhibitors of DENV2 cytopathic effect; CPE inhibition, % at 9.99 µM; hit rate 1.7% among 350,000; AID 651640; DENV2-infected cells, cytopathic effect rescue, plate reader; in the data active means CPE inhibition above about 20%, passing the limit was not always enough; inconclusive means no clear call, values can overlap the other calls; tested in BHK-21 cells
ERAP1 inh: blocks human ERAP1 aminopeptidase activity. Q9NZ08. recombinant ERAP1, Leu-AMC fluorescence, 60 min. inhibition, % at 10.7 µM. hit rate 0.15% among 340,000. AID 652197;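 active means mean replicate inhibition of at least 30%, or all replicates individually reaching that 30% level; inactive means mean below 30% and not every replicate reaching it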
Hits are given with their value; 0 = inactive; ? = inconclusive; - = no result shown; ! = a repeat was not active.

SMILES	E-selectin induc	PglD DTNB	SIRT5 block	DENV2 CPE rescue	ERAP1 inh
CCOC(=O)C1(C)CCN1C(=O)COc1ccccc1 (stereo not drawn)	0	0	0	0	0
NC(=NC(=O)c1ccc(Cl)cc1)N1N=CCC1c1ccccc1 (stereo not drawn)	-	0	16	0	0
CC(=O)Nc1ccc(NC(=O)CSc2ncc(C(=O)Nc3ccc(F)cc3)c(=O)n2C)cc1	-	0	0	30	0
CO[C@H]1CN(C)C(=O)c2ccc(NC(=O)NC(C)C)cc2OC[C@H](C)N(CCC(F)(F)F)C[C@H]1C	0	0	0	55	0
COCC(=O)N1[C@H](CO)[C@H]2c3ccccc3N(C(=O)c3cccnc3)C[C@H]21	0	0	0	58.8	0
COc1ccc([C@H]2CC(=O)C=C(c3ccc(CNC(=O)OC(C)(C)C)cc3)C2)cc1	30	0	-	0	0
CSc1ccccc1NC(=O)c1cc2c(=O)n3ccccc3nc2s1	0	0	0	22	0
COc1ccc(N2C(=O)c3ccccc3C(C)(C)C2=O)cc1	45	0	0	0	0
O=C(C1CC1)N1C[C@@H]2N[C@H](C1)C2c1ccc(-c2cccc(F)c2)cc1 (stereo partly drawn)	0	-	-	59.1!	-
COCCn1c(-c2ccc(-c3ccc([N+](=O)[O-])cc3Br)o2)nc2c1c(=O)[nH]c(=O)n2CC(C)C	-	0	15.5	0	0
COc1ccc(/C=N/NC(=O)C(=O)NCC2CCCO2)cc1 (stereo not drawn)	-	0	0	0	0
COC(=O)CN(c1cc(Cl)ccc1OC)S(=O)(=O)c1ccc(OC)c(OC)c1	-	0	0	61	0
COC(=O)c1ccc(N2C(c3ccsc3)=Cc3cc4c(cc3C2CC(=O)c2ccco2)OCO4)cc1 (stereo not drawn)	0	-	0	0	0
O=C(c1cccnc1)N1C[C@H]2[C@@H](c3ccccc31)[C@H](CO)N2C(=O)Nc1cccc(F)c1	0	0	0	0	0
COc1ccccc1CN1CC2(C1)[C@H](c1ccccc1)[C@@H](CO)N2Cc1ccccc1	0	-	0	0	0
COc1ccc(-n2c(CNC(=O)COc3ccc(Cl)cc3Cl)n[nH]c2=S)cc1	0	-	0	0	0
O=C(Oc1ccccc1)c1cccc2cccc(C(=O)Oc3ccccc3)c12	0	-	0	0	0
C[C@@H]1CCCCO[C@H](CN(C)C(=O)c2ccncc2)[C@@H](C)CN([C@@H](C)CO)C(=O)c2cc(NS(C)(=O)=O)ccc2O1	0	0	0	0	0
CCCC(=O)Nc1ccc2c(c1)OC[C@@H](C)N(C(=O)CN1CCOCC1)C[C@@H](C)[C@H](OC)CN(C)C2=O	0	0	0	21	0
Cc1ccc(NC(=O)Nc2ccccc2)nc1	-	-	0	0	0
Cc1ccc([N+](=O)[O-])cc1S(=O)(=O)NCC1COc2ccccc2O1 (stereo not drawn)	0	0	0	0	0
Fc1cccc(-c2ccc(C3[C@@H]4CN(Cc5cncnc5)C[C@H]3N4)cc2)c1 (stereo partly drawn)	0	-	-	28.1!	-
CC(=O)Nc1ccc(CCCCc2ccccc2)cc1	0	0	0	0	0
CCCCn1c(N)c(N(CC)C(=O)c2ccncc2)c(=O)[nH]c1=O	0	0	0	0	0
CO[C@H]1CN(C)C(=O)c2cc(NC(=O)c3cnccn3)ccc2OC[C@H](C)NC[C@H]1C	0	0	0	26.8	0
SMILES	E-selectin induc	PglD DTNB	SIRT5 block	DENV2 CPE rescue	ERAP1 inh
CCC(C)[C@H]1CNC(=S)N1CCc1cc(C(F)(F)F)cc(C(F)(F)F)c1 (stereo partly drawn)	0	0	-	81.1	0
Cc1ccn2c(NC3CCCCC3)c(-c3ccc(SC4CCCCC4)cc3)nc2c1	0	-	-	37	0
O=C(Nc1ccccc1)C1=C[C@@H](c2ccc(C(F)(F)F)cc2)C[C@@H](OCCCCO)O1	0	0	0	46!	0
C[C@@H]1CCCCO[C@@H](CN(C)S(C)(=O)=O)[C@@H](C)CN([C@H](C)CO)C(=O)c2cc(NC(=O)c3ccccc3)ccc2O1	0	0	0	85	0
C/C(=N/NC(=O)CNC(=O)CCc1ccccc1)c1ccc(Cl)c(Cl)c1	0	-	16	0	0
O=C1CC[C@@H](C(=O)N2CSC[C@H]2C(=O)O)N1	0	0	0	0	0
Cc1cc(/C=N/NC(=O)c2ccccc2F)c(C)n1-c1ccccc1	0	-	0	0	0
CN(CC(=O)Nc1c(Cl)cccc1Cl)C(=O)c1sccc1-c1ccccc1	0	-	0	0	0
C[C@@H]1CN([C@@H](C)CO)C(=O)c2cccc(NC(=O)Nc3ccc4c(c3)OCO4)c2O[C@H]1CN(C)S(=O)(=O)c1ccc(F)cc1	55	0	0	0	0
COc1ccc(-c2cn(CC[C@@H]3CC[C@H](NC(=O)c4cnccn4)[C@H](CO)O3)nn2)cc1	0	0	0	0	0
N#C[C@H]1[C@@H](c2ccc(-c3ccccc3F)cc2)[C@@H](CO)N1C(=O)Cc1ccccc1	0	0	0	?	0
CN(C)CC(=O)N1[C@H](CO)[C@H](c2ccc(C#CC3CCCC3)cc2)[C@@H]1C#N	0	0	0	0	0
Cc1ccc(S(=O)(=O)N(C)C[C@H]2OCCCC[C@H](C)Oc3ccc(NS(=O)(=O)c4ccc(F)cc4)cc3C(=O)N([C@H](C)CO)C[C@H]2C)cc1	0	0	24.7	0	0
CC(=O)NC(CCCNC(=S)NC1CCCCC1)C(=O)O (stereo not drawn)	-	-	0	0	0
N#CC1C(=O)NC(=O)C(C#N)C12CCCCC2 (stereo not drawn)	0	-	-	0	0
COc1ccc(OC)c(CN2CCN(C(=O)c3ccc(F)cc3)CC2)c1	-	0	0	0	0
CC(C)CC#Cc1ccc2c(c1)O[C@H](CN(C)C(=O)c1ccccc1)[C@@H](C)CN([C@@H](C)CO)S2(=O)=O	?	0	0	0	0
CCCCSc1nc(N)c(C#N)c(-c2cccs2)c1C#N	-	0	0	-	0
CC(=O)NC(=S)Nc1ccc(NC(=S)NC(=O)/C=C/c2ccco2)cc1	-	-	0	0	0
Cc1ccc(C(C)C)c(OCCNC(=O)c2ccccc2O)c1	0	0	0	45	0
COc1ccccc1-n1c(SCC(=O)O)nc2c(sc(=S)n2-c2ccccc2C)c1=O	43	0	0	0	0
CCC1CCCCN1C(=O)CNCC1CCCO1 (stereo not drawn)	0	-	0	0	0

Screening data: PubChem, Broad Institute
